Laboratory results: the array DNA melting data of Ke et al. (doi:10.1101/2024.01.08.574731)

Legend:
[1] = folding enthalpy; higher = less favourable; fluorescence melt of hairpins on a sequencing array, two-state fit; conditions: sodium 0.088 M
How it was run: (§1)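 Library hairpins on a sequenced MiSeq flow cell carried annealed Cy3 and quencher oligos, and their Cy3 fluorescence was imaged in 50 mM Na-HEPES pH 8.0 with 25 mM NaCl, in 2.5 °C steps up to 60 °C. Signals were normalised to Cy3 before quenching and to control constructs. Melting temperature and folding enthalpy were obtained from bootstrapped two-state fits, combined by inverse-variance weighting across four replicates, and the fitted temperatures were then raised by 9.35 °C to match UV melts.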

[2] = melting temperature; fluorescence melt of hairpins on a sequencing array, two-state fit, raised by 9.35 °C to match UV melts; conditions: sodium 0.088 M
How it was run: as §1

| Sequence | folding enthalpy [1] [kcal/mol] | Tm [2] [°C] |
| --- | --- | --- |
| GTGCGCGAAAGCGGCCAC ((((((....)))..))) | -11.5 | 45.9 |
| GTGCGCGAAAGCGGGCAC ((((((....)))..))) | -15.9 | 60.7 |
| GTGCGCGAAAGCGTACAC ((((((....)))..))) | -11.9 | 60.5 |
| GTGCGGCCGAAAGGCCAC (((..(((....)))))) | -10.1 | 64.1 |
| GTGCGGCGAAAGCCCCAC (((.(((....))).))) | -23 | 47.6 |
| GTGCGGGGAAACCTGCGC (.((.((....)).)).) | -26.7 | 51.9 |
| GTGCGTCGAAAGACCCAC (((.(((....))).))) | -26.2 | 45.8 |
| GTGCGTGGAAACGTGCAC ((((..(....)..)))) | -25.3 | 50.8 |
| GTGCTACGAAAGTACCAC (((.(((....))).))) | -26 | 37.8 |
| GTGCTAGGAAACTAGCAC (((((((....))))))) | -49.4 | 65 |
| GTGCTAGGAAACTAGTAC ((.((((....)))).)) | -33.5 | 44.9 |
| GTGCTAGGAAACTGGTAC ((.(.((....)).).)) | -18.9 | 32.6 |
| GTGCTATCGAAAGATCAC (((..(((....)))))) | -13 | 30.6 |
| GTGCTCCGAAAGGACCAC (((.(((....))).))) | -27.5 | 45 |
| GTGCTCGAAAGAGCCCAC ((((((....)))..))) | -8.93 | 35.8 |
| GTGCTCGAAAGAGTACAC ((((((....)))..))) | -14.3 | 49.7 |
| GTGCTCGGAAACGGGCAC ((((.((....)).)))) | -47 | 61.4 |
| GTGCTGGAAACAGCAC ((((((....)))))) | -33.2 | 67.6 |
| GTGCTGGGAAACCAGTGC (..((((....))))..) | -27.9 | 47.5 |
| GTGCTTGGAAACAGGCAC ((((.((....)).)))) | -41 | 53.4 |
| GTGGAACGAAAGTTCAC (((.(((....)))))) | -11.2 | 44.9 |
| GTGGAAGAAATTCCAC ((((((....)))))) | -34.8 | 51.8 |
| GTGGAAGGAAACTTCCAC (((((((....))))))) | -42.7 | 62 |

| Sequence | folding enthalpy [1] [kcal/mol] | Tm [2] [°C] |
| --- | --- | --- |
| GTGGAATCGAAAGATCAC (((..(((....)))))) | -19.2 | 33.9 |
| GTGGACCGAAAGGTACAC (((.(((....))).))) | -30.4 | 67 |
| GTGGACCGAAAGGTCAC (((.(((....)))))) | -10.4 | 53.7 |
| GTGGACCGAAAGGTGCAC (((.(((....))).))) | -24.7 | 67.3 |
| GTGGACGAAAGTCAACAC ((((((....)))..))) | -15.3 | 45.9 |
| GTGGACGAAAGTCACAC ((((((....))).))) | -20.9 | 50 |
| GTGGACGAAAGTCGCCAC ((((((....)))..))) | -18 | 43 |
| GTGGACGAAAGTCGTCAC ((((((....)))..))) | -16.3 | 40.1 |
| GTGGACGAAAGTCTACAC ((((((....)))..))) | -16.3 | 51.2 |
| GTGGACGAAAGTCTCCAC ((((((....)))..))) | -17.2 | 38.8 |
| GTGGACGGAAACGTCCGC (.(((((....))))).) | -18.4 | 62 |
| GTGGACGGAAACGTTCAC (((.(((....))).))) | -42.2 | 55 |
| GTGGAGAAATCCAC (((((....))))) | -25.7 | 49.3 |
| GTGGAGGGAAACCTCTGC (..((((....))))..) | -19.2 | 37.6 |
| GTGGATGCGAAAGCACAC (((..(((....)))))) | -17.9 | 45.4 |
| GTGGATGGAAACGTTCAC (((.(.(....).).))) | -16.7 | 32.4 |
| GTGGCACGAAAGTGTCAC (((.(((....))).))) | -42 | 67.2 |
| GTGGCAGGAAACCACCAC ((((..(....)..)))) | -22.5 | 35 |
| GTGGCAGGAAACTACCAC ((((.((....)).)))) | -34.2 | 44.6 |
| GTGGCCACGAAAGTGCAC (((..(((....)))))) | -12.5 | 38.1 |
| GTGGCCCCGAAAGGGCAC (((..(((....)))))) | -15 | 57.5 |
| GTGGCCGAAAGGCGCAC ((((((....))).))) | -13.9 | 56.3 |
| GTGGCCGAAAGGCGTCAC ((((((....)))..))) | -12.2 | 43.5 |

| Sequence | folding enthalpy [1] [kcal/mol] | Tm [2] [°C] |
| --- | --- | --- |
| GTGGCCGGAAACGGCTAC ((.((((....)))).)) | -20.4 | 60.3 |
| GTGGCCGGAAACGGTCAC (((.(((....))).))) | -37.2 | 66.1 |
| GTGGCCGGAAACGGTCGC (.(.(((....))).).) | -39.5 | 53.4 |
| GTGGCGACGAAAGTCCAC (((..(((....)))))) | -17.3 | 42.8 |
| GTGGCGGGAAACCGCCGC (.(((((....))))).) | -14.9 | 66.6 |
| GTGGCGGGAAACCGTCAC (((.(((....))).))) | -40.6 | 63.5 |
| GTGGCTCGAAAGAGTCAC (((.(((....))).))) | -49.6 | 63.8 |
| GTGGGACGAAAGTCACAC (((.(((....))).))) | -29.6 | 68.9 |
| GTGGGAGGAAACTTCCGC (.((.((....)).)).) | -23.9 | 40.6 |
| GTGGGCCGAAAGGCCAC (((.(((....)))))) | -10.7 | 64.9 |
| GTGGGCGAAAGCCGACAC ((((((....)))..))) | -13.6 | 53.8 |
| GTGGGCGAAAGCCTACAC ((((((....)))..))) | -11.9 | 55.1 |
| GTGGGCGAAAGCCTCCAC ((((((....)))..))) | -11.7 | 37.6 |
| GTGGGCGAAAGCCTTCAC ((((((....)))..))) | -12.7 | 33.1 |
| GTGGGGAAACCCAC (((((....))))) | -25.7 | 62 |
| GTGGGGGCGAAAGCCCAC (((..(((....)))))) | -15.1 | 65.5 |
| GTGGGTACGAAAGTACAC (((..(((....)))))) | -31.6 | 55 |
| GTGGGTCGAAAGACTCAC (((.(((....))).))) | -40.4 | 59 |
| GTGGGTGCGAAAGCACAC (((..(((....)))))) | -17.5 | 64.2 |
| GTGGGTGGAAACACCTAC ((.((((....)))).)) | -21.3 | 51 |
| GTGGGTGGAAACACCTGC (..((((....))))..) | -14.7 | 43 |
| GTGGTAACGAAAGTTCAC (((..(((....)))))) | -10.7 | 35.7 |
| GTGGTAGCGAAAGCTCAC (((..(((....)))))) | -18.1 | 43.8 |

| Sequence | folding enthalpy [1] [kcal/mol] | Tm [2] [°C] |
| --- | --- | --- |
| GTGGTCGAAAGACCCCAC ((((((....)))..))) | -9.79 | 38 |
| GTGGTCGAAAGACCGCAC ((((((....)))..))) | -11.6 | 55.6 |
| GTGGTCGAAAGACGCAC ((((((....))).))) | -16.3 | 49.3 |
| GTGGTCGAAAGACGGCAC ((((((....)))..))) | -16.8 | 38.5 |
| GTGGTCGAAAGACTCAC ((((((....))).))) | -19.6 | 46.2 |
| GTGGTCGCGAAAGCGCAC (((..(((....)))))) | -12.4 | 44.9 |
| GTGGTCGGAAACGACTAC ((.((((....)))).)) | -30 | 53.7 |
| GTGGTCGGAAACGATCGC (.(.(((....))).).) | -22.4 | 46.1 |
| GTGGTCTCGAAAGAGCAC (((..(((....)))))) | -25.9 | 48.8 |
| GTGGTGGGAAACCACCGC (.(((((....))))).) | -29.4 | 60.5 |
| GTGGTGGGAAACCACTAC ((.((((....)))).)) | -22.5 | 56.1 |
| GTGGTGGGAAACCACTGC (..((((....))))..) | -24.2 | 55.1 |
| GTGGTTCGAAAGAATCAC (((.(((....))).))) | -47.5 | 53.7 |
| GTGGTTGAAAAACCAC ((((((....)))))) | -37.8 | 59.7 |
| GTGGTTGGAAACAATCAC (((.(((....))).))) | -36.6 | 47.7 |
| GTGTAACGAAAGTTCAC (((.(((....)))))) | -20 | 44.6 |
| GTGTAAGGAAACCTACAC (((((.(....).))))) | -30.6 | 38.1 |
| GTGTAAGGAAACTTATAC ((.((((....)))).)) | -19.6 | 33.8 |
| GTGTACCCGAAAGGGCAC (((..(((....)))))) | -20.6 | 48.3 |
| GTGTACGAAAGTAGGCAC ((((((....)))..))) | -16.5 | 32.8 |
| GTGTAGAAATACAC (((((....))))) | -21.8 | 41.6 |
| GTGTAGCGAAAGCTCAC (((.(((....)))))) | -23.2 | 51.8 |
